Measured values reported in paper PMC5532717 (ACS Central Science, 2017).

How the values were obtained:
Assay type in all cases: biochemical
[1] = biological target: T1, lactase-phlorizin hydrolase (LPH) (Mus musculus, UniProt F8VPT3); test: Competitive ABPP against probe 13 in mouse gastrointestinal lysate; conditions: mouse intestine lysate, 1 h at 37 °C
T1 sequence (F8VPT3 869-1931 limits assumed): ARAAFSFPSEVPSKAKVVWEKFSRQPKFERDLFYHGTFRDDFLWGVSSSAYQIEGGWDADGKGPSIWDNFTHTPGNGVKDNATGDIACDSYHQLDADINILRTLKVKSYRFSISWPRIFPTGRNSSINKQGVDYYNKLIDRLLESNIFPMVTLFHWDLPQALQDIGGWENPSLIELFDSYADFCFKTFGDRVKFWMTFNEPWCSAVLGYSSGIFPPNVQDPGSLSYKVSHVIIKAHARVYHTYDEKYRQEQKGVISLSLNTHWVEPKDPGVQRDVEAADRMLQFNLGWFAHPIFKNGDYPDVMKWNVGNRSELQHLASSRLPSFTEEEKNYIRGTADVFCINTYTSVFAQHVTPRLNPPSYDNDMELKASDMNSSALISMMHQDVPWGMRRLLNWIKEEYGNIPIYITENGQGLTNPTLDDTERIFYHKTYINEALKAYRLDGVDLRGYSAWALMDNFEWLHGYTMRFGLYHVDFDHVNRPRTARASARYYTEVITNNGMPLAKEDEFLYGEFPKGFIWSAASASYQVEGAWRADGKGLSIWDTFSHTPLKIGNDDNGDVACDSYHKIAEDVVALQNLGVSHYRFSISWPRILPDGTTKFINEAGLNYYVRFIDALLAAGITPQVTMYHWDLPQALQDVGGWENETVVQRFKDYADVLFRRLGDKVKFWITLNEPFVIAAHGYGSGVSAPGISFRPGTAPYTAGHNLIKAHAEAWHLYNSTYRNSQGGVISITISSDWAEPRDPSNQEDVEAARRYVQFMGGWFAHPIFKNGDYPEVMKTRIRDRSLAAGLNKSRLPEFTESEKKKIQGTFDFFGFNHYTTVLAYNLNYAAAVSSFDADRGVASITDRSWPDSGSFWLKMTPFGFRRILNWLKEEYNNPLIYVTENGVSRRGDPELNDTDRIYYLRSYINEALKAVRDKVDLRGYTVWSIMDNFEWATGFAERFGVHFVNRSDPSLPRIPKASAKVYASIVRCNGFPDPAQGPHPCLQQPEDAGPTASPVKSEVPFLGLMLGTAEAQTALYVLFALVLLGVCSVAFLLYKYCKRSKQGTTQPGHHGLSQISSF
Outline: (§1)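 Mixed mouse duodenum, jejunum and ileum homogenates were made in 25 mM potassium phosphate pH 6.5 with protease inhibitors (40 μg protein). Held 5 min on ice in McIlvaine buffer pH 4 or 7. Incubated 1 h at 37 °C with test compound (final 150 to 0.005 μM, plus 0), then probe 13 for 30 min at 37 °C. Boiled in Laemmli buffer, 10% SDS–PAGE, Cy5 fluorescence scan.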

human β-glucosidase GBA1 = biological target: T2, human β-glucosidase GBA1 (Homo sapiens, UniProt P04062, R534H); test: In vitro apparent IC50, recombinant GBA1
T2 sequence (P04062 40-536 R534H): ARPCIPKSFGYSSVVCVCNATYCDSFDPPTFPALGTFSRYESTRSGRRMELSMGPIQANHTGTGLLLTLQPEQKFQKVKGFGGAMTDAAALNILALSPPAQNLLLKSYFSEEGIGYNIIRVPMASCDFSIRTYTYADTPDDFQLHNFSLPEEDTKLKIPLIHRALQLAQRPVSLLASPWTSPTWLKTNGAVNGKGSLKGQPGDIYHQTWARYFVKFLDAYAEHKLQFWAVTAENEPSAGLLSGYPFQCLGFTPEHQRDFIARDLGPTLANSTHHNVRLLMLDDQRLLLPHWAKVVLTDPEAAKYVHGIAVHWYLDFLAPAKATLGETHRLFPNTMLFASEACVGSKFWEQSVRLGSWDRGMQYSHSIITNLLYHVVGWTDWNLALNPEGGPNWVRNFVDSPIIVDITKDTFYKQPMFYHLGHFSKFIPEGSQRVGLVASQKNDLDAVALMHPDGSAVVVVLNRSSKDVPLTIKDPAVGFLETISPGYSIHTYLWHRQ
Outline: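 Recombinant human GBA1 (Cerezyme) preincubated with a range of test compound concentrations for 30 min at 37 °C, then added to 4-MU-Glc substrate mixture to measure residual activity. Reaction quenched with 1 M NaOH–glycine (pH 10.3); 4-MU fluorescence read at λEX 366 / λEM 445 nm. Apparent IC50 is the mean of three technical replicates.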

GBA1 = biological target: T3, GBA1 (Mus musculus, UniProt P17439); test: Competitive ABPP against probe 13 in mouse gastrointestinal lysate; conditions: mouse intestine lysate, 1 h at 37 °C
T3 sequence (P17439 20-515): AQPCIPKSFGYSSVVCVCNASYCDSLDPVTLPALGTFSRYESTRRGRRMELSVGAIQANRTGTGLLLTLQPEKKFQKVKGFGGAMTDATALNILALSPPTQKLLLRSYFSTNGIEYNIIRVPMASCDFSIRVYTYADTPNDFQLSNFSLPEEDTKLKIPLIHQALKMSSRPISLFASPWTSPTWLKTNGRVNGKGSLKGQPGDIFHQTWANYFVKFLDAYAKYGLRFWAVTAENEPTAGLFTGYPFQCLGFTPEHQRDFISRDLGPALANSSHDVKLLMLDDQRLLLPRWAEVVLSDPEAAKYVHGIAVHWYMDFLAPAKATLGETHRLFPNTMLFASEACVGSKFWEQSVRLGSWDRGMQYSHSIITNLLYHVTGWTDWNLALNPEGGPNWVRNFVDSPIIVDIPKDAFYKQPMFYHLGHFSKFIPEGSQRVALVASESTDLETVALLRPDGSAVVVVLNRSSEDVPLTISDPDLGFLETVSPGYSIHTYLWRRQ
Outline: as §1

human α-glucosidase GAA = human α-glucosidase GAA (Homo sapiens, UniProt P10253); test: In vitro apparent IC50, recombinant GAA
Outline: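 The enzyme source was GBA2-overexpressing HEK293T lysate or recombinant human GAA. It was preincubated 30 min at 37 °C with a range of test compound concentrations, then transferred into 4-MU glucoside substrate mixture to measure residual activity. Quenched with 1 M NaOH–glycine pH 10.3; 4-MU fluorescence at λex 366/λem 445 nm. Apparent IC50 is the mean of three technical replicates.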

[2] = test system: maltase-glycoamylase (MGAM); test: Competitive ABPP against probe 13 in mouse gastrointestinal lysate; conditions: mouse intestine lysate, 1 h at 37 °C
Outline: as §1

GAA = GAA (Homo sapiens, UniProt P10253); test: Competitive ABPP against probe 13 in fibroblast lysates, pH 4; conditions: pH 4, preincubation 15, 30 or 60 min
Outline: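 Human normal dermal fibroblast homogenate (17.6 μg total protein) in 150 mM McIlvaine buffer for 5 min on ice, at pH 4 for GAA and pH 7 for GANAB. Exposed to test compound for 15, 30 or 60 min at 37 °C, then labeled with Cy5 aziridine probe 13 for 30 min at 37 °C. Denatured at 98 °C, 10% SDS–PAGE, Cy5 in-gel fluorescence scan.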

- competition of off-target probe 13 labeling of LPH [1]: not outcompeted
- IC50 (human β-glucosidase GBA1): > 100000 nM
- competition of off-target probe 13 labeling of GBA1 (GBA1): not outcompeted
- IC50 (human α-glucosidase GAA): 82 ± 1 nM
- inhibition of probe 13 labeling of MGAM [2]: inhibited
- inhibition of probe 13 labeling of GAA (GAA): time dependent inhibition
Compound: O=S1(=O)O[C@@H]2[C@H](O)[C@@H](O)[C@H](O)[C@@H](CO)[C@@H]2O1 [Compound 5, 1,6-epi-cyclophellitol cyclosulfate]
